Source: ChEMBL document CHEMBL1121652, “Allylprodine analogues as receptor probes. Evidence that phenolic and nonphenolic ligands interact with different subsites on identical opioid receptors” (J Med Chem, 1981)
Activity calls are given as the source filed them.

Key:
Mus musculus [1] = organism: Mus musculus; test: Narcotic antagonistic potency evaluated in morphine-induced Straub tail phenomenon in mice; type: functional, organism-based; conditions: read-out: pA2 (converted)
Cavia porcellus [2] = organism: Cavia porcellus; test: Relative agonist molar potency on the electrically stimulated guinea pig myenteric plexus longitudinal muscle preparation at 10e-6; Inactive; type: functional; conditions: Muscle tissue
Procedure, shortened: (§1)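 Electrically stimulated guinea pig ileum myenteric plexus–longitudinal muscle, measuring inhibition of twitch. Compounds active at 10⁻⁷ M or below were run in at least three independent preparations. Reversibility was checked with naloxone 2 × 10⁻⁶ M in the bath.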

Mus musculus [3] = organism: Mus musculus; test: Compound was evaluated for antagonist activity only at subagonistic dose levels in mice by mouse hotplate procedure; type: functional
Mus musculus [4] = test: Compound was tested for narcotic agonist activity in mice by mouse hotplate procedure; Inactive at 110 uM/kg; type: functional, organism-based
Procedure, shortened: (§2)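 Male white Swiss-Webster mice, 25–35 g, at least five per dose. Baseline taken as three reaction times 15 min apart. Drug given s.c. in physiological saline. Hot plate read 10, 15 or 30 min after dosing, depending on compound class. Analgesia means postinjection time over double the control, with a 30 s cutoff. ED50 by probit analysis on free-base molar dose.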

Mus musculus [5] = organism: Mus musculus; test: Narcotic antagonistic potency evaluated by morphine-induced Straub tail phenomenon in mice; type: functional, organism-based; conditions: read-out: pA2 (converted)
Mus musculus [6] = organism: Mus musculus; test: Compound was tested for narcotic agonist activity (effective dose) by mouse hotplate procedure
Cavia porcellus [7] = organism: Cavia porcellus; test: Relative agonist molar potency on the electrically stimulated guinea pig myenteric plexus longitudinal muscle preparation; type: functional, Muscle tissue; procedure, shortened: as §1
Mus musculus [8] = test: Compound was evaluated for antagonist activity only at subagonistic dose levels in mice by mouse hotplate procedure; Inactive at 26 uM/kg; type: functional, organism-based
Mus musculus [9] = organism: Mus musculus; test: Compound was tested for narcotic agonist activity in mice by mouse hotplate procedure; type: functional; procedure, shortened: as §2
Mus musculus [10] = organism: Mus musculus; test: Compound was evaluated for antagonist activity only at subagonistic dose levels by mouse hotplate procedure; type: functional
Mus musculus [11] = test: Compound was evaluated for antagonist activity only at subagonistic dose levels in mice by mouse hotplate procedure; Inactive at 100 uM/kg; type: functional, organism-based
Mus musculus [12] = test: Compound was tested for narcotic agonist activity in mice by mouse hotplate procedure; Inactive at 100 uM/kg; type: functional, organism-based; procedure, shortened: as §2
Mus musculus [13] = test: Compound was evaluated for antagonist activity only at subagonistic dose levels in mice by mouse hotplate procedure; Inactive at 115 uM/kg; type: functional, organism-based
Mus musculus [14] = test: Compound was tested for narcotic agonist activity in mice by mouse hotplate procedure; Inactive at 115 uM/kg; type: functional, organism-based; procedure, shortened: as §2
Mus musculus [15] = test: Compound was evaluated for antagonist activity only at subagonistic dose levels in mice by mouse hotplate procedure; Inactive at 15 umol/kg; type: functional, organism-based
Mus musculus [16] = test: Compound was evaluated for antagonist activity only at subagonistic dose levels in mice by mouse hotplate procedure; Inactive at 17 uM/kg; type: functional, organism-based
Mus musculus [17] = test: Compound was evaluated for antagonist activity only at subagonistic dose levels in mice by mouse hotplate procedure; Inactive at 60 uM/kg; type: functional, organism-based
Mus musculus [18] = test: Compound was tested for narcotic agonist activity in mice by mouse hotplate procedure; Inactive at 60 uM/kg; type: functional, organism-based; procedure, shortened: as §2
Mus musculus [19] = test: Compound was tested for narcotic agonist activity in mice by mouse hotplate procedure; Inactive at 120 uM/kg; type: functional, organism-based; procedure, shortened: as §2
Mus musculus [20] = test: Compound was evaluated for antagonist activity only at subagonistic dose of 120 uM/kg levels in mice by mouse hotplate procedure; type: functional
Mus musculus [21] = test: Compound was evaluated for antagonist activity only at subagonistic dose levels in mice by mouse hotplate procedure; Inactive at 30 umol/kg; type: functional, organism-based
Mus musculus [22] = test: Compound was tested for narcotic agonist activity in mice by mouse hotplate procedure; Inactive at 55 uM/kg; type: functional, organism-based; procedure, shortened: as §2

`C=CCN1CC[C@]23c4c5ccc(O)c4O[C@H]2C(=O)CC[C@@]3(O)[C@H]1C5` [NALOXONE] gave a Kb (Mus musculus [1]) of 2.95 nM.

For `C=CC[C@@H]1CN(CC=C)CC[C@@]1(OC(=O)CC)c1cccc(O)c1`, the Potency (Cavia porcellus [2]) was “inactive”, the AD50 (Mus musculus [3]) was 74.13 µM/kg and the ED50 (Mus musculus [4]) was “inactive”. For the same compound, the Kb (Mus musculus [5]) was no less than 1000 nM.

`CN1CC[C@]23c4c5ccc(O)c4O[C@H]2[C@@H](O)C=C[C@H]3[C@H]1C5` [MORPHINE] was tested, and the ED50 (Mus musculus [6]) was 12.4 µmol/kg.

For `C=CC[C@@H]1CN(CC=C)CC[C@@]1(OC(=O)CC)c1cccc(OC)c1`, the Potency (Cavia porcellus [7]) was 0.033, the AD50 (Mus musculus [8]) was “inactive” and the Kb (Mus musculus [5]) was no less than 1000 nM. It also gave an Inhibition (Mus musculus [9]) of 17%.

`O=C1CC[C@@]2(O)[C@H]3Cc4ccc(O)c5c4[C@@]2(CCN3CC2CC2)[C@H]1O5` [NALTREXONE] gave a Kb (Mus musculus [1]) greater than 1000 nM and an AD50 (Mus musculus [10]) of 0.031 µM/kg.

In the case of `CCC[C@@H]1CN(C)CC[C@@]1(OC(=O)CC)c1cccc(O)c1`, the Potency (Cavia porcellus [2]) is reported as “inactive”, the AD50 (Mus musculus [11]) is reported as “inactive” and the ED50 (Mus musculus [12]) is reported as “inactive”. The Kb (Mus musculus [5]) was no less than 1000 nM.

`CCC[C@H]1CN(C)CC[C@@]1(OC(=O)CC)c1cccc(O)c1` was tested, and the Potency (Cavia porcellus [2]) was “inactive”, the AD50 (Mus musculus [11]) was “inactive” and the ED50 (Mus musculus [12]) was “inactive”. The Kb (Mus musculus [5]) was no less than 1000 nM.

With `C=CC[C@H]1CN(C)CC[C@@]1(OC(=O)CC)c1cccc(OC)c1` the Potency (Cavia porcellus [2]) was “inactive”, the AD50 (Mus musculus [13]) was “inactive” and the ED50 (Mus musculus [14]) was “inactive”. The Kb (Mus musculus [5]) was no less than 1000 nM.

In the case of `C=CC[C@@H]1CN(C)CC[C@@]1(OC(=O)CC)c1cccc(OC)c1`, the Potency (Cavia porcellus [7]) is reported as 0.12, the AD50 (Mus musculus [15]) is reported as “inactive” and the Kb (Mus musculus [5]) is reported as no less than 1000 nM. For the same compound, the ED50 (Mus musculus [9]) was 34.7 µmol/kg.

With `CCC(=O)OC1(c2cccc(O)c2)CCN(C)CC1` the Potency (Cavia porcellus [7]) was 0.011, the AD50 (Mus musculus [16]) was “inactive” and the Kb (Mus musculus [5]) was no less than 1000 nM. It also gave an ED50 (Mus musculus [9]) of 110 µmol/kg.

`C=CC[C@H]1CN(C)CC[C@@]1(OC(=O)CC)c1cccc(O)c1` was tested, and the Potency (Cavia porcellus [2]) was “inactive”, the AD50 (Mus musculus [17]) was “inactive” and the ED50 (Mus musculus [18]) was “inactive”. For the same compound, the Kb (Mus musculus [5]) was no less than 1000 nM.

With `C=CC[C@@H]1CN(C)CC[C@@]1(OC(=O)CC)c1ccccc1` the Potency (Cavia porcellus [7]) was 4.51, the Kb (Mus musculus [5]) was no less than 1000 nM and the ED50 (Mus musculus [9]) was 0.54 µmol/kg.

`C=CC[C@@H]1CN(C)CC[C@@]1(OC(=O)CC)c1cccc(O)c1` was tested, and the Potency (Cavia porcellus [2]) was “inactive”, the ED50 (Mus musculus [19]) was “inactive” and the AD50 (Mus musculus [20]) was 12%. For the same compound, the Kb (Mus musculus [5]) was no less than 1000 nM.

With `C=CC[C@H]1CN(CC=C)CC[C@@]1(OC(=O)CC)c1cccc(O)c1` the Potency (Cavia porcellus [2]) was “inactive”, the AD50 (Mus musculus [21]) was “inactive” and the ED50 (Mus musculus [22]) was “inactive”. It also gave a Kb (Mus musculus [5]) of no less than 1000 nM.
